Data set [1] can be described thus: Toxicity in BALB/c mouse infected with Trypanosoma cruzi MHOM/Pe/2011/Arequipa;DTU 5 bloodstream trypomastigote assessed as decrease in serum uric acid level in chronic phase at 20 mg/kg/day, po administered for 5 consecutive days starting from day 70 post infection measured on day 100 post infection relative to control. Type of data set: organism-based. More on the design: scale not given: the % may be the effect or the level left. As to conditions: in vivo. The procedure, abridged:
(§1)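 Female BALB/c mice (10–12 weeks, 14–20 g; groups of three) were infected i.p. with 5 × 10^5 Arequipa bloodstream trypomastigotes. Dosing was oral at 20 mg/kg/day for 5 days, from day 8 pi (acute) or day 70 pi (chronic), as a 2 mg/ml suspension in 5% DMSO/0.5% HPMC; controls received vehicle. Cyclophosphamide 200 mg/kg i.p. was given at day 80 pi. Serum was collected 2 days post-treatment and at necropsy by cardiac puncture and compared with infected untreated controls.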

Data set [2] can be described thus: Genotoxicity in Salmonella typhimurium TA1535 harboring pSK1002 assessed as survival at 0.016 mg/ml in presence of Sprague-Dawley rat liver S9 fraction metabolic activation by SOS/umu assay relative to control. Type of data set: toxicity, subcellular. Particulars: salmonella enterica subsp. enterica serovar typhimurium, read-out: Survival. The method, boiled down: (§2)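 Survival of S. typhimurium TA1535/pSK1002 exposed to a range of compound concentrations with or without S9 mix in 96-well format. Survival percentage measured as the cytotoxicity arm of the SOS/umu test. Concentrations with survival ≥80% are counted as non-cytotoxic.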

Data set [3] in a line: Genotoxicity in Salmonella typhimurium TA1535 harboring pSK1002 assessed as umu gene induction at 0.002 mg/ml in absence of Sprague-Dawley rat liver S9 fraction metabolic activation by SOS/umu assay relative to control. Type of data set: toxicity. Particulars: salmonella enterica subsp. enterica serovar typhimurium, read-out: FC. The procedure, abridged: (§3)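 umu induction in S. typhimurium TA1535/pSK1002, with or without S9 mix, in 96-well format. β-galactosidase read colorimetrically with ONPG substrate. Output given as relative units and induction factor (IF). The run is valid if positive controls reach IF ≥2. A compound counts as genotoxic at IF ≥2 at a concentration giving ≥80% bacterial survival.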

The nature of data set [4]: Genotoxicity in Salmonella typhimurium TA1535 harboring pSK1002 assessed as umu gene induction at 1 mg/ml in absence of Sprague-Dawley rat liver S9 fraction metabolic activation by SOS/umu assay relative to control. As to conditions: salmonella enterica subsp. enterica serovar typhimurium, read-out: FC. The data set is classed as toxicity. The procedure, abridged:
as §3

For data set [5], the system named is Trypanosoma cruzi. In words: Trypanocidal activity against Trypanosoma cruzi trypomastigote form infected in African green monkey Vero cells assessed as ratio of infected cells at 50 uM measured after 72 hrs by Giemsa staining based assay relative to control. The data set is classed as functional. The procedure, abridged:
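Vero cells (1 × 10^4/well, on coverslips) were infected with trypomastigotes at MOI 10:1 for 24 h and washed three times with PBS. They were treated at 3.1, 6.25, 12.5, 25 and 50 µM for 72 h at 37 °C in 5% CO2. Infected cells were counted after Giemsa staining. Triplicates, two separate determinations.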

The nature of data set [6]: Genotoxicity in Salmonella typhimurium TA1535 harboring pSK1002 assessed as umu gene induction at 0.063 mg/ml in absence of Sprague-Dawley rat liver S9 fraction metabolic activation by SOS/umu assay relative to control. Type of data set: toxicity. As to conditions: salmonella enterica subsp. enterica serovar typhimurium, read-out: FC. The procedure, abridged: as §3
Data set [7] in a line: Genotoxicity in Salmonella typhimurium TA1535 harboring pSK1002 assessed as umu gene induction at 0.001 mg/ml in presence of Sprague-Dawley rat liver S9 fraction metabolic activation by SOS/umu assay relative to control. Type of data set: toxicity, subcellular. Particulars: salmonella enterica subsp. enterica serovar typhimurium, read-out: FC. The procedure, abridged:
as §3

Data set [8] can be described thus: Genotoxicity in Salmonella typhimurium TA1535 harboring pSK1002 assessed as survival at 0.002 mg/ml in presence of Sprague-Dawley rat liver S9 fraction metabolic activation by SOS/umu assay relative to control. Type of data set: toxicity, subcellular. Particulars: salmonella enterica subsp. enterica serovar typhimurium, read-out: Survival. The procedure, abridged:
as §2

Data set [9] in a line: Genotoxicity in Salmonella typhimurium TA1535 harboring pSK1002 assessed as survival at 0.001 mg/ml in absence of Sprague-Dawley rat liver S9 fraction metabolic activation by SOS/umu assay relative to control. Particulars: salmonella enterica subsp. enterica serovar typhimurium, read-out: Survival. Type of data set: toxicity. The procedure, abridged: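 Salmonella typhimurium TA1535/pSK1002 was exposed to compounds at several concentrations with or without S9 mix, and bacterial survival % was measured. β-galactosidase induction was measured colorimetrically with ONPG substrate. Genotoxicity was counted where IF ≥ 2 at ≥80% survival; runs were valid if positive controls reached IF ≥ 2.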

The subject of data set [10] is Trypanosoma cruzi. In words: Inhibition of Trypanosoma cruzi MHOM/Pe/2011/Arequipa;DTU 5 epimastigote Fe-SOD at 6.3 uM relative to control. The procedure, abridged: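 Fe-SOD excreted by exponentially growing T. cruzi Arequipa epimastigotes cultured in supplemented MTL at 28 °C. Protein quantified by Bradford. SOD activity measured by the Beyer–Fridovich method. IC50 from inhibition curves by nonlinear regression. Mean of three independent determinations ± standard deviation.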

Data set [11] can be described thus: Toxicity in BALB/c mouse infected with Trypanosoma cruzi MHOM/Pe/2011/Arequipa;DTU 5 bloodstream trypomastigote assessed as change in serum alanine aminotransferase level in acute phase at 20 mg/kg/day, po administered for 5 consecutive days starting from day 8 post infection and measured on day 100 post infection by biochemical analysis relative to control. Type of data set: organism-based. Particulars: in vivo. The method, boiled down: as §1

The nature of data set [12]: Genotoxicity in Salmonella typhimurium TA1535 harboring pSK1002 assessed as umu gene induction at 0.008 mg/ml in absence of Sprague-Dawley rat liver S9 fraction metabolic activation by SOS/umu assay relative to control. The data set is classed as toxicity. As to conditions: salmonella enterica subsp. enterica serovar typhimurium, read-out: FC. The procedure, abridged:
as §3

The nature of data set [13]: Genotoxicity in Salmonella typhimurium TA1535 harboring pSK1002 assessed as umu gene induction at 0.001 mg/ml in absence of Sprague-Dawley rat liver S9 fraction metabolic activation by SOS/umu assay relative to control. Type of data set: toxicity. As to conditions: salmonella enterica subsp. enterica serovar typhimurium, read-out: FC. The procedure, abridged: as §3

A short description of data set [14]: Toxicity in BALB/c mouse infected with Trypanosoma cruzi MHOM/Pe/2011/Arequipa;DTU 5 bloodstream trypomastigote assessed as change in serum lactate dehydrogenase level in acute phase at 20 mg/kg/day, po administered for 5 consecutive days starting from day 8 post infection and measured on day 100 post infection by biochemical analysis relative to control. Type of data set: organism-based. As to conditions: in vivo. The procedure, abridged: as §1

A short description of data set [15]: Genotoxicity in Salmonella typhimurium TA1535 harboring pSK1002 assessed as umu gene induction at 1 mg/ml in presence of Sprague-Dawley rat liver S9 fraction metabolic activation by SOS/umu assay relative to control. As to conditions: salmonella enterica subsp. enterica serovar typhimurium, read-out: FC. The data set is classed as toxicity, subcellular. The procedure, abridged:
as §3

Data set [16] can be described thus: Genotoxicity in Salmonella typhimurium TA1535 harboring pSK1002 assessed as survival at 0.125 mg/ml in absence of Sprague-Dawley rat liver S9 fraction metabolic activation by SOS/umu assay relative to control. Type of data set: toxicity. As to conditions: salmonella enterica subsp. enterica serovar typhimurium, read-out: Survival. The method, boiled down: as §2

A short description of data set [17]: Genotoxicity in Salmonella typhimurium TA1535 harboring pSK1002 assessed as survival at 0.004 mg/ml in presence of Sprague-Dawley rat liver S9 fraction metabolic activation by SOS/umu assay relative to control. Type of data set: toxicity, subcellular. Particulars: salmonella enterica subsp. enterica serovar typhimurium, read-out: Survival. The procedure, abridged: as §2

Data set [18] is described as follows: Genotoxicity in Salmonella typhimurium TA1535 harboring pSK1002 assessed as survival at 0.004 mg/ml in absence of Sprague-Dawley rat liver S9 fraction metabolic activation by SOS/umu assay relative to control. Type of data set: toxicity. As to conditions: salmonella enterica subsp. enterica serovar typhimurium, read-out: Survival. The method, boiled down: as §2

Data set [19] addresses Superoxide dismutase [Cu-Zn] (Homo sapiens, UniProt P00441). As to the kind of experiment: Inhibition of human erythrocyte CuZn-SOD. The procedure, abridged:
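Commercial human erythrocyte CuZn-SOD. Activity measured by the Beyer–Fridovich method, tested up to 50 µM.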

Data set [20] in a line: Toxicity in BALB/c mouse infected with Trypanosoma cruzi MHOM/Pe/2011/Arequipa;DTU 5 bloodstream trypomastigote assessed as decrease in serum urea level in acute phase at 20 mg/kg/day, po administered for 5 consecutive days starting from day 8 post infection and measured on day 100 post infection by biochemical analysis relative to control. More on the design: scale not given: the % may be the effect or the level left. As to conditions: in vivo. Type of data set: organism-based. The method, boiled down: as §1

Results on three molecules are retold here after ChEMBL document CHEMBL4402517, “Rational modification of Mannich base-type derivatives as novel antichagasic compounds: Synthesis, in vitro and in vivo evaluation” (Bioorg Med Chem, 2019).

The structures appear in SMILES notation.

Superoxide dismutase [Cu-Zn], sequence (P00441 whole entry): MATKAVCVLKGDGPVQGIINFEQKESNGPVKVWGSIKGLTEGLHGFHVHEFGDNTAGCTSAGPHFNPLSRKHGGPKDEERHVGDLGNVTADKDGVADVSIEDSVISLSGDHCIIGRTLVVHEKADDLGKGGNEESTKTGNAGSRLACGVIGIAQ

The term inhibition denotes the drop in the measured response relative to a control, in per cent. By IC50 is commonly meant the midpoint of a concentration-inhibition curve. In the case of `O=C(CCN1CCN(c2ccc(C(F)(F)F)cc2)CC1)c1ccc(O)cc1`, the Activity result in data set [1] is listed as “<= 10%”; in data set [11], greater than 10%; in data set [14], greater than 10%. In data set [2], the viability at 0.016 mg/ml is 110%. Also, the fold induction at 0.002 mg/ml in [3] is 0.74. The results for the fold induction at 1 mg/ml in [4] and in [15] were 0.16 and 0.37, respectively. The Ratio in the data set with Trypanosoma cruzi [5] is given as 7%. Besides, the fold induction at 0.063 mg/ml in [6] stood at 0.67. The fold induction at 0.001 mg/ml in [7] is 0.82; in [13], 0.91. Further, in data set [8], the viability at 0.002 mg/ml is 108%. The viability at 0.001 mg/ml in [9] stood at 114%. Besides, the inhibition in the data set with Trypanosoma cruzi [10] is greater than 50%. Also, the fold induction at 0.008 mg/ml in [12] stood at 0.75. The viability at 0.125 mg/ml in [16] is 122%. In addition, the values for the viability at 0.004 mg/ml in data set [17] and in data set [18] were 112% and 127%, respectively. Besides, in data set [19], the IC50 was greater than 50 µM.

Turning to `O=C(Cn1ccnc1[N+](=O)[O-])NCc1ccccc1` [BENZNIDAZOLE], the figures for the Activity result in [1], in data set [11] and in data set [20] were “<= 30%”, greater than 10% and “<= 20%”, respectively. The Ratio in the data set on Trypanosoma cruzi [5] came to 18%.

Turning to `O=C(CCN1CCN(c2ccc(Cl)cc2)CC1)c1ccc(O)cc1`, the viability at 0.016 mg/ml in data set [2] came to 106%. In data set [3], the fold induction at 0.002 mg/ml worked out at 0.78. Further, the fold induction at 1 mg/ml in data set [4] came to 0.12; in [15], 0.38. Further, the fold induction at 0.063 mg/ml in data set [6] worked out at 0.71. The figures for the fold induction at 0.001 mg/ml in data set [7] and in data set [13] were 0.76 and 0.83, respectively. Moreover, in data set [8], the viability at 0.002 mg/ml turned out to be 111%. The viability at 0.001 mg/ml in data set [9] came to 104%. In the data set with Trypanosoma cruzi [10], the inhibition is greater than 50%. In addition, the fold induction at 0.008 mg/ml in data set [12] stood at 0.71. For the same molecule, the Activity entry in [20] is “<= 10%”; in [14], greater than 10%. In addition, the viability at 0.125 mg/ml in data set [16] came out at 198%. In addition, the viability at 0.004 mg/ml is 108% in [17] and 140% in data set [18]. The molecule also gave an IC50 in [19] greater than 50 µM.
